One data set addresses CYP2E1 (Homo sapiens, UniProt P05181). Kind of data set: CYP2E1 inhibition in human liver microsomes. It counts as in vitro ADME. In a few lines: (§1)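 Pooled human liver microsomes were incubated with standard CYP-selective substrates, with and without test compound at 0.03–100 μM. Standard selective inhibitors for each isoform ran in parallel as positive controls. Read-out was IC50. For CYP3A4 only, time-dependent inhibition was also tested after 30 min preincubation, using midazolam and testosterone as substrates.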

A further data set deals with CYP3A4. Kind of data set: Relative induction score. Details: species or system human. The following applies: sensitive CYP3A4 substrate midazolam. In a few lines:
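The relative induction score (RIS) method was applied to CYP3A4 induction data from hepatocytes of three donors treated for 3 days. Strong, moderate and weak reference inducers (rifampicin, bosentan, pioglitazone) served as calibrators for estimating clinical DDI risk.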

In data set [1] the target is T1, OCT1 (Homo sapiens, UniProt O15245).
T1 sequence (O15245 1-554): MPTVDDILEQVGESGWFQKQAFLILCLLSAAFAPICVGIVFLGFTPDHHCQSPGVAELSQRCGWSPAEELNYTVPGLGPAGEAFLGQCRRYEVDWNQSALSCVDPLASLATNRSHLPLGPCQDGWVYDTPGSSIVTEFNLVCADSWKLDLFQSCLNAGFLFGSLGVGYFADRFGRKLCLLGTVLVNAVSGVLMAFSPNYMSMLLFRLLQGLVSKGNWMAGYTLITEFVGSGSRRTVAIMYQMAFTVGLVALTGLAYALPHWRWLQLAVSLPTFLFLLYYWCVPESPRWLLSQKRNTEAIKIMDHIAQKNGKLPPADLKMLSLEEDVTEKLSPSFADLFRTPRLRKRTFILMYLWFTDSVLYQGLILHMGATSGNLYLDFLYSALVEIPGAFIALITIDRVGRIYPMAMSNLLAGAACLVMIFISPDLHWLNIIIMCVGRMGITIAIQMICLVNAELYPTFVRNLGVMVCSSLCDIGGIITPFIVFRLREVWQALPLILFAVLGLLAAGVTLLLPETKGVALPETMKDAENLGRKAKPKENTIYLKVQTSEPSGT
In words: Cellular uptake in OCT1-transfected HEK cells. To be noted: not affected by decynium-22. The data set is classed as in vitro ADME. In short, it runs like this:
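Cellular uptake of test compound was measured in HEK cells transfected to overexpress OATP1B1, OATP1B3 or OCT1. Vector-control cells were run in parallel. Standard inhibitors and probe substrates were included; decynium-22 served as OCT1 inhibitor, rifamycin as OATP inhibitor.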

The target in a further data set is MATE2-K (Homo sapiens, UniProt Q86VL8). In words: MATE2-K inhibition in transfected HEK cells. It counts as in vitro ADME. In a few lines:
(§2)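 HEK cells were transfected with MRP2, MATE1 or MATE2-K. Pairs were CDCF/benzbromarone (MRP2), metformin/cimetidine (MATE1) and metformin/pyrimethamine (MATE2-K). Probe transport was assessed with and without test compound, and IC50 was determined.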

The next data set deals with OAT1 (Homo sapiens, UniProt Q4U2R8). In words: OAT1 uptake inhibition in transfected HEK cells. The data set is classed as in vitro ADME. In short, it runs like this: (§3)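 HEK cells overexpressing NTCP, OAT1, OAT3, OATP2B1, OCT1 or OCT2 were incubated with probe substrate. Pairs were estrone 3-sulfate/cyclosporin A (NTCP), PAH/probenecid (OAT1), furosemide/probenecid (OAT3), estrone 3-sulfate/glibenclamide (OATP2B1), 3H-MPP+/decynium 22 (OCT1) and 3H-MPP+/imipramine (OCT2). IC50 was determined with and without test compound, at ≤50 µM for the parent and ≤10 µM for the metabolite.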

The next data set addresses T2, CYP1A2 (Homo sapiens, UniProt P05177).
T2 sequence (P05177 1-516): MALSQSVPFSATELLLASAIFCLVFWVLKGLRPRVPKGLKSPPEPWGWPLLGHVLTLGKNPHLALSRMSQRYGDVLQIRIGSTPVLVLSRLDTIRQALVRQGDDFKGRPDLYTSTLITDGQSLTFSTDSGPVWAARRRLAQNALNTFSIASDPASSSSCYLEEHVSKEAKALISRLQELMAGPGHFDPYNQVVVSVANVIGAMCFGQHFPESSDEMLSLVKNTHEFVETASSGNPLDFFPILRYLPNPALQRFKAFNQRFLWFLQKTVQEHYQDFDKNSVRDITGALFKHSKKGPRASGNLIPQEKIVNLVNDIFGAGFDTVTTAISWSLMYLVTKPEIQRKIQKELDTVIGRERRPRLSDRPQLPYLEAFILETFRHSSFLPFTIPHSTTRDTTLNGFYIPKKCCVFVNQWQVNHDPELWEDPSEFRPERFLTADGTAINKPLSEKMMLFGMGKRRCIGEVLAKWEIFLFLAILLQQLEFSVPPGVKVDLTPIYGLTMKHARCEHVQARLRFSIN
In words: biochemical. The data set is classed as in vitro ADME.

Another data set deals with MRP2 (Homo sapiens, UniProt Q92887). In words: MRP2 inhibition in transfected HEK cells. The data set is classed as in vitro ADME. In short, it runs like this:
as §2

The next data set has as its target CYP2C19 (Homo sapiens, UniProt P33261). Kind of data set: CYP2C19 inhibition in human liver microsomes. It counts as in vitro ADME. In a few lines:
as §1
For orientation: Microsomes from liver hold many membrane-bound enzymes, among them those of drug oxidation.

Data set [2] addresses T1, OCT1. Kind of data set: OCT1 uptake inhibition in transfected HEK cells. The data set is classed as in vitro ADME. In short, it runs like this: as §3
For another data set, the target named is OAT3 (Homo sapiens, UniProt Q8TCC7). Kind of data set: OAT3 uptake inhibition in transfected HEK cells. It counts as in vitro ADME. In short, it runs like this: as §3

Like-named read-outs stand apart in the source and are kept apart here. Where only a bound is given, the exact number is not on record here.

Sequence of CYP2C19 (P33261 whole entry): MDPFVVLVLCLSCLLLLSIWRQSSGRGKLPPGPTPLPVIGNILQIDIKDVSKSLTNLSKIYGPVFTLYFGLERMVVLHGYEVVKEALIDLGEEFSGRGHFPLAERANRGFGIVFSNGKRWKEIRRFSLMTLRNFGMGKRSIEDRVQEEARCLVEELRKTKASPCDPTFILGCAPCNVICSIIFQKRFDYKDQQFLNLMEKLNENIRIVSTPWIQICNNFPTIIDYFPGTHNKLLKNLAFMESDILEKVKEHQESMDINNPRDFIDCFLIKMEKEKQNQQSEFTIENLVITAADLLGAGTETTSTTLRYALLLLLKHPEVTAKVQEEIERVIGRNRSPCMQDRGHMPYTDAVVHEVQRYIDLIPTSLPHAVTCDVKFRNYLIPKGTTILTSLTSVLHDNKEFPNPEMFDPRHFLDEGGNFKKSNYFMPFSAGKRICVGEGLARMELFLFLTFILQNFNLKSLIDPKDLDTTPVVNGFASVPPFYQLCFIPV
Sequence of MATE2-K (Q86VL8 1-566 isoform Q86VL8-3): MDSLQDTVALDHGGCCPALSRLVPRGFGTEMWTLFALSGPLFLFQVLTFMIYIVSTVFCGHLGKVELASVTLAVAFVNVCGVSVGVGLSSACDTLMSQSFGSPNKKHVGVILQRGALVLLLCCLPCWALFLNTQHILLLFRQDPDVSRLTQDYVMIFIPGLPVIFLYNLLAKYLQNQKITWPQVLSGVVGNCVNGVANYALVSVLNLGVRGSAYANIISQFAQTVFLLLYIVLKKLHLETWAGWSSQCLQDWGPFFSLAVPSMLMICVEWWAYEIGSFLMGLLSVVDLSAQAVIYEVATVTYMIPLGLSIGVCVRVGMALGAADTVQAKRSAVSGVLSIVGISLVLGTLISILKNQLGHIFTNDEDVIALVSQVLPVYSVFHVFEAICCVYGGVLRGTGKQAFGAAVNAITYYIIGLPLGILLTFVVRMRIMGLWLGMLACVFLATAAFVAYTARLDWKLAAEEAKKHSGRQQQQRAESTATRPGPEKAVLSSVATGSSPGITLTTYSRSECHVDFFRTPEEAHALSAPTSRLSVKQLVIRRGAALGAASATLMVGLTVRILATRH
Sequence of MRP2 (Q92887 whole entry): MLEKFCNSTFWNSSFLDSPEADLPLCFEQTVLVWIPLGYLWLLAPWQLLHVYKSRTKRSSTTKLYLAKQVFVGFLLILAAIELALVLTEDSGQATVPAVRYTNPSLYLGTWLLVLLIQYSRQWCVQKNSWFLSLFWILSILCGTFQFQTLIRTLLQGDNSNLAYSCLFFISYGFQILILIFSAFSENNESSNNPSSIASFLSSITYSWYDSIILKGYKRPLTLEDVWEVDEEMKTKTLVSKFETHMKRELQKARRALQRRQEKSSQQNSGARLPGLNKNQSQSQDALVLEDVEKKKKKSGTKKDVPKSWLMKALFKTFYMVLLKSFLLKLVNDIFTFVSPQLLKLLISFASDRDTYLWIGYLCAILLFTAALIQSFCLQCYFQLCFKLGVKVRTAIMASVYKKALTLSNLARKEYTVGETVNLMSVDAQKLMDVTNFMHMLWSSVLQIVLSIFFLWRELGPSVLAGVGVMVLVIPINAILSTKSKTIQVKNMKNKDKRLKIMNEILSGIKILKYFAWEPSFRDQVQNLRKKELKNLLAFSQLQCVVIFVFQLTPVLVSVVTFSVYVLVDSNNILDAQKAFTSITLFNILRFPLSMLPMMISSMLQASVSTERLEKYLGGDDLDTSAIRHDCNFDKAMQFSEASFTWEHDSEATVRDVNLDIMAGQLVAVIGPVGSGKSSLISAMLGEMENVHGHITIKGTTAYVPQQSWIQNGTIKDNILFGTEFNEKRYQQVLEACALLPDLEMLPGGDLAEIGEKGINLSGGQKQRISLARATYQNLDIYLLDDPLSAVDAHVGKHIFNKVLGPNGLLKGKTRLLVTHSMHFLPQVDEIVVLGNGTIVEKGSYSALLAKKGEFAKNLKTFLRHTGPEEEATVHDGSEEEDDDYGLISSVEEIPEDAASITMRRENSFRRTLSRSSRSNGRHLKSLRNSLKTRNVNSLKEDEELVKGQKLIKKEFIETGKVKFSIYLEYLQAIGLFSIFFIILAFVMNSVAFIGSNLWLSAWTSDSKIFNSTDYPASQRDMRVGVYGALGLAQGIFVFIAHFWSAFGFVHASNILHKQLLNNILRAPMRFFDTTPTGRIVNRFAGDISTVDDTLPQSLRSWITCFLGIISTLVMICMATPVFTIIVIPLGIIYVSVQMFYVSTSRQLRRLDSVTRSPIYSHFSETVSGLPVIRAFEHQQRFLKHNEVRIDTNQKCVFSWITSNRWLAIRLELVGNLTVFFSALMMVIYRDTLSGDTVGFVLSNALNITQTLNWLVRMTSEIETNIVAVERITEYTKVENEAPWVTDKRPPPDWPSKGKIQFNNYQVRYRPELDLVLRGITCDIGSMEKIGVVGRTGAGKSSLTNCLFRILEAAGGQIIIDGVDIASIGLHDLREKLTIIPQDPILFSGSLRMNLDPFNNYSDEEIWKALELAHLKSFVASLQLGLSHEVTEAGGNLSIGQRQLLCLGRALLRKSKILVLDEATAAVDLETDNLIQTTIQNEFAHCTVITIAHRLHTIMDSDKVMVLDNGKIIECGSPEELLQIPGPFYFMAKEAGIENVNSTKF
Sequence of OAT3 (Q8TCC7 whole entry): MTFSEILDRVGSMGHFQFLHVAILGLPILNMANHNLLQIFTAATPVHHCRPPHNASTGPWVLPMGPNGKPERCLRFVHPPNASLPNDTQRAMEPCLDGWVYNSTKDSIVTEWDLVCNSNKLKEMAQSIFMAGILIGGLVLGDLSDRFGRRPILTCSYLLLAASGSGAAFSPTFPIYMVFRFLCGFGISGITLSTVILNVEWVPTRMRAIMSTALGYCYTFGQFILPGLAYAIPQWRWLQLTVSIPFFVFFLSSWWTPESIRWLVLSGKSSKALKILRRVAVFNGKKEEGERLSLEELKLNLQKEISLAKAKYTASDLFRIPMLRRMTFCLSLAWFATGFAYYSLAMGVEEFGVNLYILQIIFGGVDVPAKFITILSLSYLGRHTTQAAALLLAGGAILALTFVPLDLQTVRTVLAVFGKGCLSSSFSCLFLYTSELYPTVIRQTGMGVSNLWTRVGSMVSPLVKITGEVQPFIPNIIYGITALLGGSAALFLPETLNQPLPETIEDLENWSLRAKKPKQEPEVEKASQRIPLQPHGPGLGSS
Sequence of OAT1 (Q4U2R8 whole entry): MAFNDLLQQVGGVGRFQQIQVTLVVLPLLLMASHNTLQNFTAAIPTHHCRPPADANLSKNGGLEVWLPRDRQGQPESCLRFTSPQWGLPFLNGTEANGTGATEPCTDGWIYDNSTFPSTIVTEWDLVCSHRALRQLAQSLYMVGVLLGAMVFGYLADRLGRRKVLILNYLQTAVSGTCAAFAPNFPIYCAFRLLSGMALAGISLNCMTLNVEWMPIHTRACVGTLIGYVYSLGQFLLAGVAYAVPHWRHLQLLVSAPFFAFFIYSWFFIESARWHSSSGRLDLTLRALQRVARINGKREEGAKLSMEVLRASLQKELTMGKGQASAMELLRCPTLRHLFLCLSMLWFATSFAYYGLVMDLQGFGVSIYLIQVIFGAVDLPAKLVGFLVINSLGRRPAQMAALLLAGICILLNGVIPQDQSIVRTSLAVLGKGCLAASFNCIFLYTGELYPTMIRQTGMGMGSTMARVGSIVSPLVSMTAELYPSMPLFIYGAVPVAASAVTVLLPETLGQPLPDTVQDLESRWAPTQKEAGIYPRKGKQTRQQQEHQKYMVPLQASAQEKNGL
Sequence of CYP2E1 (P05181 whole entry, canonical isoform): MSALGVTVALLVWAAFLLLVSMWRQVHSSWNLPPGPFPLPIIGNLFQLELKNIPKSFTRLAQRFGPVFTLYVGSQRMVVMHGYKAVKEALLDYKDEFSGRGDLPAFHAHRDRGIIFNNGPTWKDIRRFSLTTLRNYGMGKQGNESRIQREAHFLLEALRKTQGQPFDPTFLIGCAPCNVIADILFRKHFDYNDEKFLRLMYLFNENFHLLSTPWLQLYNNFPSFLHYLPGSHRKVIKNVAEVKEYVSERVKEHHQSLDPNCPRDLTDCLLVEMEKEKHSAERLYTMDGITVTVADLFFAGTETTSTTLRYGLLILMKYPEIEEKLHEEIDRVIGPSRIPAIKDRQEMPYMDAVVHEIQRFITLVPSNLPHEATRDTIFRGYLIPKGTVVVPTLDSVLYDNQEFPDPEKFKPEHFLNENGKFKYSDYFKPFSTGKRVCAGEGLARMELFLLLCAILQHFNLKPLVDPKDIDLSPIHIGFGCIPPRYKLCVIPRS

On to `CC(O)c1cc(C(=O)N[C@@H](C)Cn2ccc(-c3ccc(C#N)c(Cl)c3)n2)[nH]n1` (some centres unmarked) [Darolutamide, darolutamide], for which the IC50 (usually the concentration needed to halve the response being measured) at CYP2E1 was more than 100 µM; against MATE2-K, 9.5 µM; against OAT1 it was more than 50 µM; at CYP1A2 it was more than 100 µM; on MRP2 it was more than 50 µM; at CYP2C19 it was 64.1 µM. Further, the IC50 was more than 50 µM at OCT1 [2] and 4.5 µM against OAT3. The “Overall assessment of CYP3A4 induction (RIS method)” value with CYP3A4 is given as “moderate-to-strong inducers”. Besides, the “uptake in OCT1-transfected HEK cells” value at OCT1 [1] is “no uptake”.

For the compound `CC(=O)c1cc(C(=O)N[C@@H](C)Cn2ccc(-c3ccc(C#N)c(Cl)c3)n2)[nH]n1` [Keto-darolutamide, keto-darolutamide], the half-maximal inhibitory concentration (IC50) is more than 100 µM at CYP2E1 (read-out: IC50, CYP2E1, human liver microsomes, substrate chlorzoxazone); 3 µM at MATE2-K (read-out: IC50, MATE2 K, HEK cells, substrate metformin, reference pyrimethamine); more than 2 µM at OAT1 (read-out: IC50, OAT1, HEK cells, substrate PAH, reference probenecid); more than 100 µM on CYP1A2 (read-out: IC50, CYP1A2, human liver microsomes, substrate phenacetin); more than 10 µM on MRP2 (read-out: IC50, MRP2, HEK cells, substrate CDCF, reference benzbromarone); 39.5 µM on CYP2C19 (read-out: IC50, CYP2C19, human liver microsomes, substrate S-mephenytoin). In addition, the IC50 was more than 10 µM at OCT1 [2] (read-out: IC50, OCT1, HEK cells, substrate 3H-MPP+, reference decynium 22) and more than 2 µM on OAT3 (read-out: IC50, OAT3, HEK cells, substrate furosemide, reference probenecid). For the same compound, the “Overall assessment of CYP3A4 induction (RIS method)” value in the data set on CYP3A4 is “weak-to-moderate inducer”. The “uptake in OCT1-transfected HEK cells” value at OCT1 [1] is reported as “no uptake”.

(Values after PMC6828636 (European Journal of Drug Metabolism and Pharmacokinetics, 2019).)
